Data published in ChEMBL document CHEMBL4689842, “EUbOPEN Chemogenomics Library wave 1” (2021).

System: HEK-293T
Experiment: Multiplex assay against HEK293T;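 for Population Tubulin-Different-Phenotype (%): share of the cells with healthy nuclei that show this phenotype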
Assay type: toxicity, cell-based
Conditions: human
Method in brief: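 Cells were classed with CellPathfinder machine-learning gating, first as Hoechst high-intensity objects or normal cells, then (normal cells) as healthy, pyknosed or fragmented nuclei, and finally (pyknosed cells) as mitotic or apoptotic. Staining of live cells at seeding used Hoechst33342, BioTracker Green Microtubule Cytoskeleton Dye, MitoTracker Red and Annexin V Alexa Fluor 680, with imaging on a CQ1 microscope at 37°C and 5% CO2 after compound addition. Tubulin, mitochondrial-mass and membrane-permeability phenotypes are per cents of healthy-nucleus cells.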

[1] = 12 h, 1 µM, compound concentration 1 uM, replicate 1
[2] = 12 h, 1 µM, compound concentration 1 uM, replicate 2
[3] = 12 h, 10 µM, compound concentration 10 uM, replicate 1
[4] = 12 h, 10 µM, compound concentration 10 uM, replicate 2
[5] = 24 h, 1 µM, compound concentration 1 uM, replicate 1
[6] = 24 h, 1 µM, compound concentration 1 uM, replicate 2
[7] = 24 h, 10 µM, compound concentration 10 uM, replicate 1
[8] = 24 h, 10 µM, compound concentration 10 uM, replicate 2
[9] = 48 h, 1 µM, compound concentration 1 uM, replicate 1
[10] = 48 h, 1 µM, compound concentration 1 uM, replicate 2
[11] = 48 h, 10 µM, compound concentration 10 uM, replicate 1
[12] = 48 h, 10 µM, compound concentration 10 uM, replicate 2

Compound: CC(C)NCC(O)COc1ccc(CCOCC2CC2)cc1.Cl (stereo not given) [BETAXOLOL HYDROCHLORIDE]
- Population Apoptotic (%) [1]: 43%
- Population Fragmented Nuclei (%) [1]: 7%
- Population Healthy Nuclei (%) [1]: 49%
- Population Hoechst High Intensity Objects (%) [1]: 10%
- Population Membrane Permeable-Phenotype (%) [1]: 3%
- Population Mitochondria Different-Phenotype (%) [1]: 82%
- Population Mitotic Cells (%) [1]: 56%
- Population Normal (%) [1]: 89%
- Population Pyknosed Nuclei (%) [1]: 43%
- Population Tubulin-Different-Phenotype (%) [1]: 56%
- Total Cell Count [1]: 343
- Population Apoptotic (%) [2]: 12%
- Population Fragmented Nuclei (%) [2]: 6%
- Population Healthy Nuclei (%) [2]: 43%
- Population Hoechst High Intensity Objects (%) [2]: 1%
- Population Membrane Permeable-Phenotype (%) [2]: 8%
- Population Mitochondria Different-Phenotype (%) [2]: 14%
- Population Mitotic Cells (%) [2]: 87%
- Population Normal (%) [2]: 98%
- Population Pyknosed Nuclei (%) [2]: 50%
- Population Tubulin-Different-Phenotype (%) [2]: 19%
- Total Cell Count [2]: 227
- Population Apoptotic (%) [3]: 55%
- Population Fragmented Nuclei (%) [3]: 9%
- Population Hoechst High Intensity Objects (%) [3]: 13%
- Population Membrane Permeable-Phenotype (%) [3]: 1%
- Population Mitochondria Different-Phenotype (%) [3]: 100%
- Population Mitotic Cells (%) [3]: 44%
- Population Normal (%) [3]: 86%
- Population Pyknosed Nuclei (%) [3]: 59%
- Population Tubulin-Different-Phenotype (%) [3]: 95%
- Total Cell Count [3]: 247
- Population Apoptotic (%) [4]: 36%
- Population Fragmented Nuclei (%) [4]: 3%
- Population Healthy Nuclei (%) [4]: 30%
- Population Hoechst High Intensity Objects (%) [4]: 2%
- Population Membrane Permeable-Phenotype (%) [4]: 6%
- Population Mitochondria Different-Phenotype (%) [4]: 71%
- Population Mitotic Cells (%) [4]: 63%
- Population Normal (%) [4]: 97%
- Population Pyknosed Nuclei (%) [4]: 65%
- Population Tubulin-Different-Phenotype (%) [4]: 77%
- Total Cell Count [4]: 259
- Population Apoptotic (%) [5]: 45%
- Population Fragmented Nuclei (%) [5]: 6%
- Population Healthy Nuclei (%) [5]: 60%
- Population Hoechst High Intensity Objects (%) [5]: 7%
- Population Membrane Permeable-Phenotype (%) [5]: 2%
- Population Mitochondria Different-Phenotype (%) [5]: 65%
- Population Mitotic Cells (%) [5]: 54%
- Population Normal (%) [5]: 92%
- Population Pyknosed Nuclei (%) [5]: 33%
- Population Tubulin-Different-Phenotype (%) [5]: 37%
- Total Cell Count [5]: 403
- Population Apoptotic (%) [6]: 10%
- Population Healthy Nuclei (%) [6]: 64%
- Population Hoechst High Intensity Objects (%) [6]: 1%
- Population Membrane Permeable-Phenotype (%) [6]: 7%
- Population Mitochondria Different-Phenotype (%) [6]: 22%
- Population Mitotic Cells (%) [6]: 89%
- Population Normal (%) [6]: 98%
- Population Pyknosed Nuclei (%) [6]: 29%
- Population Tubulin-Different-Phenotype (%) [6]: 32%
- Total Cell Count [6]: 314
- Population Apoptotic (%) [7]: 69%
- Population Fragmented Nuclei (%) [7]: 11%
- Population Healthy Nuclei (%) [7]: 32%
- Population Hoechst High Intensity Objects (%) [7]: 15%
- Population Membrane Permeable-Phenotype (%) [7]: 4%
- Population Mitochondria Different-Phenotype (%) [7]: 98%
- Population Mitotic Cells (%) [7]: 30%
- Population Normal (%) [7]: 84%
- Population Pyknosed Nuclei (%) [7]: 55%
- Population Tubulin-Different-Phenotype (%) [7]: 80%
- Total Cell Count [7]: 258
- Population Apoptotic (%) [8]: 47%
- Population Fragmented Nuclei (%) [8]: 2%
- Population Healthy Nuclei (%) [8]: 50%
- Population Hoechst High Intensity Objects (%) [8]: 5%
- Population Membrane Permeable-Phenotype (%) [8]: 3%
- Population Mitochondria Different-Phenotype (%) [8]: 80%
- Population Mitotic Cells (%) [8]: 52%
- Population Normal (%) [8]: 94%
- Population Pyknosed Nuclei (%) [8]: 46%
- Population Tubulin-Different-Phenotype (%) [8]: 82%
- Total Cell Count [8]: 321
- Population Apoptotic (%) [9]: 28%
- Population Fragmented Nuclei (%) [9]: 8%
- Population Healthy Nuclei (%) [9]: 79%
- Population Hoechst High Intensity Objects (%) [9]: 5%
- Population Membrane Permeable-Phenotype (%) [9]: 1%
- Population Mitochondria Different-Phenotype (%) [9]: 28%
- Population Mitotic Cells (%) [9]: 71%
- Population Normal (%) [9]: 94%
- Population Pyknosed Nuclei (%) [9]: 12%
- Population Tubulin-Different-Phenotype (%) [9]: 31%
- Total Cell Count [9]: 701
- Population Apoptotic (%) [10]: 11%
- Population Fragmented Nuclei (%) [10]: 6%
- Population Healthy Nuclei (%) [10]: 81%
- Population Hoechst High Intensity Objects (%) [10]: 3%
- Population Membrane Permeable-Phenotype (%) [10]: 4%
- Population Mitochondria Different-Phenotype (%) [10]: 6%
- Population Mitotic Cells (%) [10]: 88%
- Population Normal (%) [10]: 97%
- Population Pyknosed Nuclei (%) [10]: 11%
- Population Tubulin-Different-Phenotype (%) [10]: 22%
- Total Cell Count [10]: 601
- Population Apoptotic (%) [11]: 67%
- Population Fragmented Nuclei (%) [11]: 14%
- Population Healthy Nuclei (%) [11]: 48%
- Population Hoechst High Intensity Objects (%) [11]: 14%
- Population Membrane Permeable-Phenotype (%) [11]: 0%
- Population Mitochondria Different-Phenotype (%) [11]: 84%
- Population Mitotic Cells (%) [11]: 32%
- Population Normal (%) [11]: 85%
- Population Pyknosed Nuclei (%) [11]: 36%
- Population Tubulin-Different-Phenotype (%) [11]: 61%
- Total Cell Count [11]: 288
- Population Apoptotic (%) [12]: 40%
- Population Fragmented Nuclei (%) [12]: 4%
- Population Healthy Nuclei (%) [12]: 72%
- Population Hoechst High Intensity Objects (%) [12]: 4%
- Population Membrane Permeable-Phenotype (%) [12]: 1%
- Population Mitochondria Different-Phenotype (%) [12]: 63%
- Population Mitotic Cells (%) [12]: 59%
- Population Normal (%) [12]: 95%
- Population Pyknosed Nuclei (%) [12]: 23%
- Population Tubulin-Different-Phenotype (%) [12]: 77%
- Total Cell Count [12]: 435
